AI-2 QS modul: Vibrio harveyi AI-2 quorum sensing modulation; Vibrio harveyi JMH597 AI-2 luminescence/OD600 ratio, 9 h; active compounds read low; strain lacks LuxN and CqsS sensors; 0 = neutral-control median; activity change, % at 7.5 µM; AID 2094; 300,000 tested, 0.4% active; in the data active = activity change below about -75%, passing the limit was not always enough; inconclusive = no clear call, values can overlap the other calls;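 also: luminescence divided by OD600 gain over 9 h not by final OD600 alone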
CendR NRP1 mod: alters CendR peptide binding to human NRP-1; O14786; FAM-RPARPAR peptide binding to NRP-1, fluorescence polarization; inhibition, % at 25 µM; 360,000 tested, 0.85% active; AID 602438;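 active = inhibition or corrected inhibition above about 18%, plus a signal ratio from 0.5 to 1.5, limit read from the data, passing the limit was not always enough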
Target sequence (O14786 whole entry, looked up): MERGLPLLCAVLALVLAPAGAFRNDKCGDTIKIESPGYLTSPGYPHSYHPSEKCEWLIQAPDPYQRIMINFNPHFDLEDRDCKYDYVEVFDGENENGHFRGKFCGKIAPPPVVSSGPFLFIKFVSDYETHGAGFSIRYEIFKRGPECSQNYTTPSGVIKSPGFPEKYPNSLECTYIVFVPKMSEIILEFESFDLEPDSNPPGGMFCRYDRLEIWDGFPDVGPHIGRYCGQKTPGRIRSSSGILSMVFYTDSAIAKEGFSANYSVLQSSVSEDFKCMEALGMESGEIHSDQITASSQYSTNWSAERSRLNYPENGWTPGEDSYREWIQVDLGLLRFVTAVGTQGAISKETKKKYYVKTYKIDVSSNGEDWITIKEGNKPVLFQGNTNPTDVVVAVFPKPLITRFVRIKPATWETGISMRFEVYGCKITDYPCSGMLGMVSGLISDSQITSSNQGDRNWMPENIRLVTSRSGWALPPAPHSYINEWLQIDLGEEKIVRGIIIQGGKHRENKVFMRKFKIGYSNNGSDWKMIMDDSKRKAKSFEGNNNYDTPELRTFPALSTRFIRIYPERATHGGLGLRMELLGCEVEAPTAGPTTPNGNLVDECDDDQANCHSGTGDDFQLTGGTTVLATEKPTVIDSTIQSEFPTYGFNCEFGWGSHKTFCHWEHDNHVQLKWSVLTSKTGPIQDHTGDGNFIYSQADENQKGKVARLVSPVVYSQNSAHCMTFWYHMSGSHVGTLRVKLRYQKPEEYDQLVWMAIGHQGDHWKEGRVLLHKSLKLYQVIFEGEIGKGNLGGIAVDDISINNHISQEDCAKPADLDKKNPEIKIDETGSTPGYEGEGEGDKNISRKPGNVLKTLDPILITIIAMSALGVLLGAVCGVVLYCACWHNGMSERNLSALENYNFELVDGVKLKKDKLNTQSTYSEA
T cruzi repl: T. cruzi replication inhibition; inhibition, % (test concentration not listed); T. cruzi beta-gal in NIH3T3, luminescence, 90 h; 300,000 tested, 1.4% active;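 active = mean inhibition across valid replicates above about 55%, limit read from the data; inconclusive = mean below that limit but half or more replicates reach it; inactive = mean below it, under half of replicates reach it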;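 also: signal also drops with host cell toxicity which is not excluded here; higher percent means less beta-gal luminescence so fewer parasites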
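Material: NIH/3T3 host cells with β-galactosidase reporter T. cruzi; Input: 5,000 host fibroblasts per well; Medium: DMEM, 2% fetal bovine serum; Compound: 50 nL DMSO compound solution per well; Schedule: 3 h host attachment, then at least 90 h co-culture; Detection: luminescent β-galactosidase signal after 60 min lysis.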
CR mimetic SO: caloric restriction mimetics inhibiting age-related superoxide in yeast; S. cerevisiae aged cells, superoxide DHE fluorescence; active compounds read low; superoxide response (% of plate mean), % at 10 µM; 330,000 tested, 0.18% active; AID 2690;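 active = superoxide response under a set limit, about three screen SD below normal, cut at about 65% in these data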;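 also: yeast aged for seven days with compound at 30 °C before DHE staining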
V-ATPase pHluor: yeast V-ATPase proton transport regulation by pHLuorin; S. cerevisiae, pHLuorin cytosolic pH fluorescence; response, % at 10 µM; 350,000 tested, 0.37% active; in the data active = response mostly above about 7.3%, no sharp cut-off; inactive = mostly below about 5.4%; also: actives read high
HIF act: HIF pathway transcriptional activation; U2OS HRE-luciferase reporter, luminescence; normalized: DMSO 0%, desferrioxamine 100%; activation, % at 7.5 µM (by protocol); AID 1910; 300,000 tested, 0.32% active;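 active = mean activation of at least 10% of the iron chelator positive control signal, with at least half of replicates also reaching 10%; inconclusive = mean and replicate majority disagree about reaching 10%; inactive = mean and most replicates under 10%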
Of the large screens only hits and unclear results are named; the others gave an inactive call. This is a sample that favours compounds with a hit; in the whole collection about 3% have one here.

CS(=O)(=O)N(CC(=O)N1CCCCCC1)c1ccc(Cl)cc1	none
CCC(C)(C)NC(=O)C(C)OC(=O)c1nsc(Cl)c1Cl (stereo unspecified)	none
COc1ccc(S(=O)(=O)N2CCN(Cc3cccc([N+](=O)[O-])c3)CC2)cc1	CendR NRP1 mod 20
Clc1ccccc1COc1ccc(/C=N/n2cnnc2)cc1	none
COc1ccc2[nH]c(=O)c(CN(Cc3ccco3)C(c3nnnn3Cc3ccccc3)C(C)C)cc2c1 (stereo unspecified)	T cruzi repl 76
CCn1c(N2CCN(S(=O)(=O)c3ccc(Cl)cc3)CC2)nc2ccccc21	T cruzi repl 88
CN1Cc2cccc3c2C(Cc2ccccc2S3)C1 (stereo unspecified)	T cruzi repl 58
Cc1cc(C)cc(NC(=O)CN2CCN(c3ccccn3)CC2)c1	none
Cc1nn(-c2ccccc2)c(C)c1C(=O)OCC(=O)N1c2ccccc2NC(=O)C1(C)C	CendR NRP1 mod 30
NS(=O)(=O)c1ccc(CNC(=O)CCC2CCCCC2)cc1	none
CCOc1ccc(Cl)cc1-c1cc(C(=O)Nc2cc(OC)ccc2OC)[nH]n1	none (no result: AI-2 QS modul, T cruzi repl, CR mimetic SO, V-ATPase pHluor, HIF act)
CCOC(=O)C(=Cc1ccc(OCc2ccc([N+](=O)[O-])cc2)c(OC)c1)C(=O)OCC	HIF act 11
CCOC(=O)c1cc(-c2ccccc2)sc1NC(=S)Nc1cccc(C)n1	CendR NRP1 mod 43
COc1ccc(N2CCN(C(=O)c3ccc(NC(=O)C4=CSCCO4)cc3)CC2)cc1	CendR NRP1 mod 35.5
Cc1cccc(Nc2nc(-c3ccncc3)cs2)c1	T cruzi repl 60.9
COc1ccccc1NC(=O)CN(c1ccc(C)cc1)S(=O)(=O)c1c(C)n[nH]c1C	none
Oc1ccc(CCNc2c3ccccc3nc3ccccc23)cc1O	HIF act 18
O=C(COC(=O)c1cccc(S(=O)(=O)N2CCCCC2)c1)NCc1cccc(Cl)c1	none (no result: AI-2 QS modul, T cruzi repl, CR mimetic SO, HIF act)
O=c1cc(N=Nc2ccc(Cl)cc2)[nH]c(=O)[nH]1	V-ATPase pHluor 13
O=C1c2ccccc2C(=O)c2[nH]c(=O)[nH]c21	CendR NRP1 mod 28
Cc1ccccc1C(=O)O/N=C(\c1ccccc1)c1ccccn1	none
Cc1cc(Br)ccc1NC(=O)CN1C(=O)C2C3CC(c4ccccc4)C(C3)C2C1=O (stereo unspecified)	T cruzi repl 56
CCOC(=O)C1CCN(C2=NC(=O)/C(=C/c3ccc(Cl)cc3)S2)CC1	none
COC(=O)C1=CN(Cc2ccc(OC)c(OC)c2)C=C(C(=O)OC)C1c1cccc(OC)c1OC	T cruzi repl 61
CCCCN(CC)CCNC(=O)c1cc2c(-c3ccc(Cl)cc3)nn(C)c2s1	T cruzi repl 57
N#Cc1ccccc1OCC(=O)OCC(=O)c1ccc2c(c1)NC(=O)CO2	none
N#Cc1cn(-c2ccccc2)nc1-c1cc2ccccc2oc1=O	none
COc1ccc(NC(=O)c2ccc(OC)c(S(=O)(=O)N3CCCCC3C)c2)cn1 (stereo unspecified)	CendR NRP1 mod 27 (no result: AI-2 QS modul, T cruzi repl, HIF act)
COc1cc2c(cc1OC)C(c1ccccc1)N(S(C)(=O)=O)CC2 (stereo unspecified)	HIF act 28
COc1cc(C(c2c(C)[nH][nH]c2=O)c2c(C)[nH][nH]c2=O)ccc1OS(=O)(=O)c1ccc(C)cc1	none
Cc1c(Cl)cccc1NC(=O)COC(=O)c1c2c(nc3ccccc13)CCN(Cc1ccccc1)C2	T cruzi repl 68
CCOCCCN(C)C1CCN(C(=O)c2oc3ccccc3c2NC(=O)c2ccc(F)cc2)CC1	T cruzi repl 56 (no result: HIF act)
C=CC[C@@H](CC(=O)NCCO)C(=O)N[C@@H](COC(=O)[C@@H](CC=C)CC(=O)OC(C)(C)C)Cc1ccccc1	none (no result: AI-2 QS modul, T cruzi repl, HIF act)
COc1ccc(N(CC(=O)Nc2cccnc2)S(=O)(=O)c2ccccc2)cc1OC	none
O=C(C(=O)N1CCN(c2ccccc2)CC1)c1cn(CC(=O)N2CCCCCC2)c2ccccc12	none
CC(C)c1ccc(CNc2ccc3c(c2)ncn3C)cc1	AI-2 QS modul -79
O=C(NC(=S)Nc1ccc(CN2CCCCC2)cc1)c1cccc(OCc2ccccc2)c1	T cruzi repl 73
Clc1ccccc1OCc1nnc(-c2ccccc2Br)o1	none
C/C(=N\NC(=S)NC(C)C)c1ccccc1	none
Cc1ccc(NC(=O)C2CCCN2C(=O)NC2CCCCC2)cc1C (stereo unspecified)	CendR NRP1 mod 27.6 (no result: T cruzi repl, HIF act)
O=c1c2ccccc2nc(/C=C/c2ccc([N+](=O)[O-])cc2)n1CCCO	none
CCN(CC)CCCNC(=O)CC1Sc2ccccc2NC1=O (stereo unspecified)	none
N#Cc1nc(-c2ccccc2F)oc1NCc1cccc2c1OCO2	AI-2 QS modul -87
O=C(Nc1cccc(-c2cn3cccnc3n2)c1)Nc1ccccc1F	none
CSc1ccccc1NC(=O)COC(=O)Cc1ccsc1	none (no result: AI-2 QS modul, T cruzi repl, HIF act)
COc1ccc(S(=O)(=O)N2CCN(Cc3cccc(F)c3)CC2)cc1	none
CCN1CCN(c2ccc(S(=O)(=O)N3CCOCC3)cc2NC(=O)CCOc2ccccc2)CC1	T cruzi repl 56
CC1=C(C(=O)N2CCOCC2)CC(CC(=O)NC2CCCC2)C(=O)N1CCCN1CCCC1=O (stereo unspecified)	none (no result: AI-2 QS modul, T cruzi repl, CR mimetic SO, HIF act)
CCCCCC(=O)Nc1cccc(C2=NOC3(C2)C[C@@H](C(N)=O)N(C(=O)CC(c2ccccc2)c2ccccc2)C3)c1 (stereo partly specified)	T cruzi repl 76
CCOc1cc(-c2nc(-c3ccccc3)c(-c3cc([N+](=O)[O-])ccc3C)[nH]2)ccc1O	T cruzi repl 57
COC(=O)c1ccc(-c2nc(CN3CCN(C(=O)c4ccco4)CC3)c(C)o2)cc1	none (no result: AI-2 QS modul, T cruzi repl, CR mimetic SO, V-ATPase pHluor, HIF act)
O=C(CCc1ccccc1)NC1(Cc2ccccc2)CCN(CCc2cccs2)C1=O (stereo unspecified)	CendR NRP1 mod 19.4 (no result: AI-2 QS modul, T cruzi repl, HIF act)
O=[N+]([O-])c1cccc(/C=N/Nc2nc(NCc3ccccc3)nc(N3CCOCC3)n2)c1O	HIF act 19
c1ccc(-c2csc(Nc3cccnc3)n2)cc1	none
O=C(NCc1cccs1)Nc1cccc(Cl)c1	AI-2 QS modul -90.7
CC(C)(C)c1ccc(-n2ncc3c2CCCC3NC(=O)c2cnccn2)cc1 (stereo unspecified)	none
CCOC(=O)C1(Cc2cccc(OC)c2)CCCN(Cc2cc(C(C)C)n[nH]2)C1 (stereo unspecified)	none
Clc1ccc(CSc2nnc(-c3ccncc3)o2)cc1	none
CCN(CC)S(=O)(=O)c1ccc(N2CCCC2)c(NC(=O)CSCc2c(C)noc2C)c1	none (no result: AI-2 QS modul, T cruzi repl, CR mimetic SO, HIF act)
O=C(NC1CCN(Cc2ccccc2)CC1)c1cccc(OC(F)F)c1	none
Cc1cc2oc(=O)cc(CN3CCN(C/C=C/c4ccccc4)CC3)c2cc1O	T cruzi repl 55
CS(=O)(=O)N1CCN(C(=O)C2c3ccccc3Oc3ccccc32)CC1	none
N=c1c(S(=O)(=O)c2ccc(Cl)cc2)cc2c(=O)n3ccccc3nc2n1CCc1ccccc1	T cruzi repl 58
Cn1c(SCC(=O)Nc2ccccc2)nnc1-c1ccc(NC(=O)CCc2ccccc2)cc1	HIF act 26.4
Cc1c(Nc2nc(-c3ccc(Cl)cc3)cs2)c(=O)n(-c2ccccc2)n1C	AI-2 QS modul -86

Bioassay records (PubChem)
